Data on 1 compound can be found in article PMC7480498 (Journal of Extracellular Vesicles, 2020).

Data set [1] in a line: Safety evaluation: blood biochemical indices. The settings on record: normal mice, n = 3. In kind it is in vivo, ICR mice. An outline of the steps:
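ICR mice (20–22 g) were randomly divided into six groups and given the treatments used previously. Blood biochemical indices were then assessed.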

The nature of data set [2]: In vivo toxicity: body weight and H&E staining of major organs. Set-up: species or system nude mice. A digest of the protocol: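 BALB/c nude mice bearing subcutaneous axillary A549 xenografts (5 × 10^6 cells) were randomised at mean 80 mm3 into six groups (n = 10). Test formulations were given intravenously every two days for five doses, at 2 mg/kg and 0.8 mg/kg of the two loaded agents. One free-agent control was given by oral gavage at 20 mg/kg over 6 days. Body weight was measured every two days. At the end of treatment, one mouse per group was sacrificed, and heart, liver, spleen, lung and kidney were fixed in 4% paraformaldehyde, sectioned and stained with H&E.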

Consider `COc1cccc2c1C(=O)c1c(O)c3c(c(O)c1C2=O)C[C@@](O)(C(=O)CO)C[C@@H]3O[C@H]1C[C@H](N)[C@H](O)[C@H](C)O1` [Free DOX, doxorubicin], for which the “level of serum creatine kinase” value in data set [1] is listed as “significantly elevated”. The body weight result in data set [2] (A549 tumour-bearing nude mice during treatment) is recorded as “substantial weight loss”. Also, in data set [2] (nude mice bearing subcutaneous A549 tumour), the “cardiac tissue histology (H&E)” value is recorded as “noticeable cardiac tissue degeneration”.
